Experimental data gathered from unrelated publications.
Protocols differ between the studies behind these lines.
Nos1: Nitric oxide synthase 1 (Nos1, Rattus norvegicus, UniProt P29476)
HDAC8: Histone deacetylase 8 (HDAC8, Homo sapiens, UniProt Q9BY41)
Dipeptidyl peptidase 8: Dipeptidyl peptidase 8 (Homo sapiens, UniProt Q6V1X1)

C#Cc1n[nH]c2c(-c3cn([C@@H](C)c4ccccc4)c(=O)[nH]c3=O)cc(F)cc12
inhibition (Tyrosine-protein kinase Yes (YES1, Homo sapiens, UniProt P07947); enzyme activity; inhibitor; 0.1 µM): -3.5%

O=C(CCCCCCC(=O)Nc1ccccc1)NO
inhibition (Histone deacetylase 1 (HDAC1, Homo sapiens, UniProt Q13547); enzyme activity; inhibitor; 0.1 µM): 66.3%

C[C@H](C(=O)N[C@H]1COc2ccccc2[C@@H]1S(C)(=O)=O)c1ccc(F)cc1
inhibition (Nos1; enzyme activity; inhibitor; 10 µM): 6%

COc1cc(Nc2ncc(F)c(Nc3ccc4c(n3)NC(=O)C(C)(C)O4)n2)cc(OC)c1OC
inhibition (Ephrin type-A receptor 6 (EPHA6, Homo sapiens, UniProt Q9UF33); binding; competition with immobilised ligand; 10 µM): 82%

O=c1ccc2cc3ccoc3cc2o1
inhibition (HDAC8; enzyme activity; inhibitor; 10 µM): 30.7%

Cn1cc(-c2cccc(N3CCc4c(sc5c4CC(C)(C)C5)C3=O)c2CO)cc(Nc2ccncn2)c1=O
inhibition (Testis-specific serine/threonine-protein kinase 2 (TSSK2, Homo sapiens, UniProt Q96PF2); enzyme activity; inhibitor; 1 µM): 2%

c1ccc(C(NCCNC(c2ccccc2)c2ccccc2)c2ccccc2)cc1
inhibition (Nos1; enzyme activity; inhibitor; 10 µM): 6%

CN(CCN1CCC(OC(=O)Nc2ccccc2-c2ccccc2)CC1)C(=O)c1ccc(CN2CCC(C(N)=O)CC2)cc1
inhibition (Substance-K receptor (TACR2, Homo sapiens, UniProt P21452); ligand displacement; radioligand; 1 µM): 1%

CN(C)C(=O)COC(=O)Cc1ccc(OC(=O)c2ccc(NC(=N)N)cc2)cc1
inhibition (Dipeptidyl peptidase 8; enzyme activity; inhibitor; 10 µM): 8%

CCN(CC)CCCC[C@H](NC(=O)[C@H](CC(C)C)NC(=O)[C@H](C)NC(=O)[C@H](Cc1ccccc1)NC(=O)c1ccc(C(C)(C)C)cc1)C(=O)N[C@@H](CO)C(=O)OC
inhibition (Mu-type opioid receptor (OPRM1, Homo sapiens, UniProt P35372); ligand displacement; radioligand; 10 µM): 51%

N#Cc1ccc(NCCNCC(=O)N2N=CCC2C#N)nc1 (stereo not shown)
inhibition (Dipeptidyl peptidase 8; enzyme activity; inhibitor; 1 µM): 0%

Cn1cc(-c2cc(F)cc(N3CCn4c(cc5c4CCCC5)C3=O)c2CO)cc(Nc2ccc(N3CCN(C4COC4)CC3)cn2)c1=O
inhibition (Protein kinase C alpha type (PRKCA, Homo sapiens, UniProt P17252); enzyme activity; inhibitor; 0.1 µM): -11%

CCOC(=O)c1ccc(OC(=O)CCCCCNC(=N)N)cc1
inhibition (Dipeptidyl peptidase 8; enzyme activity; inhibitor; 10 µM): 13%

O=c1ccc2ccc3occc3c2o1
inhibition (HDAC8; enzyme activity; inhibitor; 10 µM): 33.9%

N=C(N)c1ccc2cc(OC(=O)c3ccc(N=C(N)N)cc3)ccc2c1
inhibition (Ubiquitin carboxyl-terminal hydrolase 8 (USP8, Homo sapiens, UniProt P40818); enzyme activity; inhibitor; 10 µM): 5%

C#Cc1n[nH]c2c(-c3cn(C(C)c4ccccn4)c(=O)[nH]c3=O)cc(F)cc12 (stereo not shown)
inhibition (Glycogen synthase kinase-3 alpha (GSK3A, Homo sapiens, UniProt P49840); enzyme activity; inhibitor; 1 µM): 4.6%
